In the library only some 1.2% were active in any assay of this set; here they are far more common.
SR-BI DiI-HDL act: SR-BI HDL lipid transfer activation | hit rate 0.096% among 320,000 | AID 504775 | CHO ldlA[mSR-BI] cells, DiI-HDL uptake fluorescence, 3 h; 100 = double the neutral-control signal | activation, % at 12.5 µM;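 active = mean replicate activation of at least 60% and every replicate at or above 60%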;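 also: 0% = median plate neutral-control signal and 100% = twice that signal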
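System: LDL receptor-deficient CHO ldlA cells overexpressing murine SR-BI | Timing: 3 h uptake period with compound, 37 °C | Medium: HEPES-buffered (25 mM, pH 7.4) F12 plus 0.5% BSA | Dosing: Single-point compound dose | Signal: Bottom-read fluorescence, 550/595 nm | Read-out: Retained DiI signal reflecting DiI-HDL uptake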
SR-BI HDL uptake: mouse SR-BI HDL lipid transfer inhibition. ldlA[mSR-BI] CHO cells, DiI-HDL uptake fluorescence, 3 h. inhibition, % at 12.5 µM. hit rate 0.96% among 320,000. AID 488896;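 active = mean replicate inhibition of at least 70% and a set share of replicates each scoring 70 or more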;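 also: 0% = median of neutral control wells and 100% = median of positive control wells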
Target sequence (Q61009 whole entry, looked up): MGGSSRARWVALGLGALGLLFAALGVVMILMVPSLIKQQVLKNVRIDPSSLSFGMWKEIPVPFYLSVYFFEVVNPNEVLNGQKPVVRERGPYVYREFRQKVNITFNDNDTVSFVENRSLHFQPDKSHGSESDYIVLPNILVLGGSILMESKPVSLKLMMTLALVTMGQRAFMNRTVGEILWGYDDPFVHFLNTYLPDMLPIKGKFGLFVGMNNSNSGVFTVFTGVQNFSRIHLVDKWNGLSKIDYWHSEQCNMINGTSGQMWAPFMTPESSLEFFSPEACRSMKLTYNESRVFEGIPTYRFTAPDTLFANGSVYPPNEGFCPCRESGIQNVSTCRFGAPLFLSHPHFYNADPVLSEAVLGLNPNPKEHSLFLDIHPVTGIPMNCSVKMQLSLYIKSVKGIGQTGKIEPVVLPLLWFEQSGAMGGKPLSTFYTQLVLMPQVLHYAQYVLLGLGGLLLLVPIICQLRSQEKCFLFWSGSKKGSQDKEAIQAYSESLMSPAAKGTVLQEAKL
FN deposit inh: fibronectin deposition inhibition. inhibition, % at 12.6 µM. AH1F fibroblasts, Alexa488-fibronectin deposition fluorescence, overnight. AID 743247. hit rate 0.086% among 350,000;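 active = mean inhibition across replicates of 30% or more, regardless of how many single replicates reach that level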;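 also: positive control wells lacked labelled fibronectin entirely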
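Material: AH1F fibroblast monolayer depositing Alexa488-labelled fibronectin into matrix / Amount: 10000 AH1F cells per well / Signal: fluorescence 485/525 nm / Medium: DMEM, 2% serum / Compound: single dose, pinned / Incubation: 1 h cell adhesion before compound, then overnight fibronectin incubation / Reagent: Alexa488-FN, 24 nM final / Read-out: inhibition of fibronectin deposition signal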
Efflux pump inh: blocks antifungal efflux pumps in multiplex yeast assay; S. cerevisiae Candida pump triplex, Nile Red efflux; inhibition, % at 10 µM; hit rate 0.44% among 330,000; AID 485275;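 active = plate passing quality check with inhibition over a set limit, or well fluorescence over plate mean plus 4 SD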;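 also: Nile Red retained in pooled yeast measured as flow cytometry median fluorescence; 0% = buffer negative control and 100% = Enniatin B positive control; higher means more Nile Red kept so more efflux inhibition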
CaV13 FRET inh: Primary screen for inhibitors of IQ motif and Ca2+-dependent inactivation inhibitor domain binding in CACNA1D, Förster resonance energy transfer in living cells, …. hit rate 0.098% among 340,000. inhibition, % at 12.3 µM. HEK cells, CFP/YFP FRET ICDI-IQ, plate reader, 10 min; percent FRET-ratio fall versus neutral wells. AID 743397;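 active = mean replicate inhibition of at least 30% and at least 1% of replicates passing that level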;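 also: 0% = median of the neutral control wells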
Cmpd fluor yeast: counter-screen for efflux pump inhibitors: compound fluorescence. hit rate 4% among 1,700. S. cerevisiae AD/pABC3, flow cytometry. shares compounds with Efflux pump inh. AID 588517. fluorescence ratio to DMSO, % at 10 µM;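 active = fluorescence ratio to DMSO above its plate's cutoff, the plate mean ratio plus 5 SD, cut at about 210% in these data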;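 also: unstained yeast with no Nile Red so the signal is compound autofluorescence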
CaMdr1 efflux inh: Candida Mdr1 efflux pump inhibition | hit rate 1% among 1,700 | inhibition, % at 10 µM | S. cerevisiae AD/CaMDR1, Nile Red efflux, flow cytometry | shares compounds with Efflux pump inh | AID 588518; in the data active = inhibition above about 26%;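 also: 0% = DMSO vehicle and 100% = reference inhibitor; higher means more Nile Red retained so more efflux inhibition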
Cdr2 pump inh: inhibitors of Candida albicans Cdr2 efflux pump; shares compounds with Efflux pump inh; S. cerevisiae AD/CaCDR2, Nile Red retention, flow cytometry; Nile Red retention ratio vs DMSO, % at 10 µM; hit rate 4% among 1,700; AID 588520; in the data active = Nile Red retention ratio vs DMSO above about 190%;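 also: higher ratio means more blocking of Cdr2 efflux of the dye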
CaCdr1 efflux inh: inhibitors of Candida albicans Cdr1 efflux pump. S. cerevisiae AD/CaCDR1, Nile Red efflux, flow cytometry. shares compounds with Efflux pump inh. AID 588522. inhibition, % at 10 µM. hit rate 1% among 1,700;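 active = inhibition above the screen-wide mean plus twice its standard deviation, cut at about 32% in these data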
* hit, by the source's call; nt = not tested or not shown.

SMILES | SR-BI DiI-HDL act | SR-BI HDL uptake | FN deposit inh | Efflux pump inh | CaV13 FRET inh | Cmpd fluor yeast | CaMdr1 efflux inh | Cdr2 pump inh | CaCdr1 efflux inh
Brc1ccc(-c2cn3nc4c(nc3n2)CCCC4)cc1 | -1.9 | 1.9 | nt | -0.1 | 0.6 | nt | nt | nt | nt
O=C(CC1CC1)N[C@H]1CC[C@@H](CCNS(=O)(=O)c2ccc(Cl)cc2)O[C@H]1CO | nt | nt | -9.9 | nt | nt | nt | nt | nt | nt
O=C(C[C@@H]1CC[C@H](NC(=O)CN2CCOCC2)[C@@H](CO)O1)NC1CCCCC1 | nt | nt | 10.5 | nt | nt | nt | nt | nt | nt
N#CC(C#N)=C1C=C2C=C(N3CCOCC3)CCC2CC1 (configuration not stated) | -11.5 | 11.5 | -1.1 | nt | -25.6 | 183.5 | 1.6 | 205.7* | 0.7
NC1=NC[C@@H](CC2CCCCC2)N1CCc1cc(C(F)(F)F)cc(C(F)(F)F)c1 | -16.9 | 16.9 | nt | 0.1 | nt | nt | nt | nt | nt
CN1c2ccc(C#Cc3cccnc3)cc2[C@H]2[C@H](CCN2C(=O)c2cccnc2)[C@@H]1CO | nt | nt | 11.1 | nt | nt | nt | nt | nt | nt
O=C(N/N=C1\CC2CC=CC12)c1ccc(Br)cc1 (configuration not stated) | 15.2 | -15.2 | -0.3 | 0.1 | -0.4 | nt | nt | nt | nt
O=C(C1CCCCC1)N1CCCC(c2nc(-c3ccc(F)cc3)no2)C1 (configuration not stated) | 2.2 | -2.2 | 5.2 | 8.2* | -3.5 | 104.5 | 0.1 | 112.4 | 0.1
O=C(N/N=C/c1ccccc1)c1ccc2c(c1)OCO2 | 1.0 | -1.0 | -1.9 | 0.0 | -8.1 | nt | nt | nt | nt
CNC(=O)C[C@@H]1CC[C@H]2[C@@H](COc3ccc(NC(=O)C4CC4)cc3C(=O)N2C)O1 | nt | nt | -21.1 | nt | nt | nt | nt | nt | nt
O=C(CC(C(=O)O)C1CCCO1)Nc1cccc(C(F)(F)F)c1 (configuration not stated) | 20.8 | -20.8 | -9.3 | 0.0 | -4.6 | nt | nt | nt | nt
COc1cc(/C=C2\SC(=S)N(NS(=O)(=O)c3ccc(C)cc3)C2=O)ccc1O | nt | nt | 11.2 | 0.0 | -5.1 | 116.8 | 0.1 | 109.4 | 0.0
Cc1cc(Cl)c(OCCCn2ccnc2)c(Br)c1 | 8.0 | -8.0 | -5.7 | 15.7* | -5.0 | 93.7 | -0.1 | 95.1 | 0.0
CCN(C(=O)CSc1nnc2ccccn12)c1c(N)n(Cc2ccccc2)c(=O)[nH]c1=O | 16.7 | -16.7 | 1.2 | 5.8* | -2.7 | 76.9 | -0.2 | 91.1 | -0.4
O=C(NN1C(=O)/C(=C/c2cccs2)SC1=S)c1cccnc1 | nt | nt | 2.0 | -0.2 | -11.9 | 105.0 | -0.2 | 93.0 | 0.1
COc1ccc(S(=O)(=O)N2CCOC2CNC(=O)C(=O)NCc2ccccc2OC)cc1 (configuration not stated) | -13.3 | 13.3 | -1.0 | 1.1* | -6.2 | 101.7 | -0.1 | 96.3 | 0.0
CC(=O)N(C)C[C@@H]1Oc2ccc(N)cc2C(=O)N(C)C[C@H]1C | nt | nt | -2.1 | nt | nt | nt | nt | nt | nt
NC1=NC[C@H](Cc2ccc(O)cc2)N1CCc1cc(C(F)(F)F)cc(C(F)(F)F)c1 | 36.0 | -36.0 | 2.8 | -0.1 | -12.0 | 104.6 | 0.1 | 99.7 | -0.2
CCn1ncc(Br)c1C(=O)Nc1sc2c(c1C(N)=O)CCC2 | -52.8 | 52.8 | nt | 0.0 | nt | 94.4 | -0.2 | 100.1 | 0.2
COc1ccc(/C=N/N=C2/NC(=O)C(CC(=O)O)S2)cc1OCc1ccc(Cl)cc1 (configuration not stated) | 25.3 | -25.3 | 7.0 | 12.7* | -5.9 | 94.8 | 0.0 | 105.1 | -0.1
CSc1ccccc1NC(=O)c1cc(-c2ccc3c(c2)OCO3)on1 | nt | nt | -2.3 | 1.6* | -2.4 | 89.3 | -0.1 | 105.1 | -0.2
COCCNC(=O)c1onc(CSc2ccccn2)c1C(=O)NCCOC | 12.1 | -12.1 | 10.5 | -0.3 | -3.6 | nt | nt | nt | nt

From PubChem BioAssay
